The text below walks through data of paper PMC2289302 (The Journal of Cell Biology, 1992).

The target of assay [1] is LDV peptide-RSA conjugate (human). Put plainly: cell adhesion assay.
Assay [2] has as its system A375 melanoma cells. Type of assay: cell-based, human. As to conditions: 5 ug/ml peptide, no activation, Figs. 2 and 3. The method, boiled down:
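Surfaces coated at 5 ug/ml with plasma fibronectin or with synthetic peptides, each carrying an NH2-terminal cysteine on a gly-gly-gly tail and conjugated to SMCC-derivatized RSA. Human melanoma A375 cells were left to adhere for 1 h. Nonadherent cells were washed off. Adherent monolayers were photographed under phase contrast on an inverted microscope to judge adhesion and spreading.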

Assay [3] addresses alpha 4 beta 1 integrin (human (endogenous in Jurkat, Ramos, …, UniProt P13612;P05556)). Put plainly: cell adhesion assay.

Consider “alpha 4 beta 1 integrin (from UniProt P13612;P05556) (receptor)”, for which the molar concentration of peptide conjugate required for 50% adhesion in assay [1] was above 2000. In the case of rsa-EILDVPST, in assay [2], the “adhesion of A375 melanoma cells to coated surface, in words” value was “able to support the adhesion”. As a reminder, the IC50 is the concentration needed to halve the response being measured. A higher IC50 goes with weaker potency in that assay. In assay [3], LHGPEILDVPST [B12 peptide] gave an IC50 of 400 µM. In assay [3], GPEILDVPST [GPEILDVPST peptide] displayed an IC50 of 450 µM. On the same count and under the same terms, the figure for EILDV [EILDV peptide] is 660 µM. Same read-out and setting: the figure for DELPQLVTLPHPN [A13 peptide] is above 1000 µM.
